Source: ChEMBL document CHEMBL3232973, “The identification of novel 5'-amino gemcitabine analogs as potent RRM1 inhibitors” (Bioorg Med Chem, 2014)
Calls of active or inactive are those of the source. No cut-off for these calls is given here.

Assays:
[1] = biological target: T1, Ribonucleoside-diphosphate reductase large subunit (Homo sapiens) (UniProt P23921); test: Inhibition of RRM1 in human U2OS cells assessed as gammaH2AX induction at 0.5 to 125 uM after 2 hrs by FITC/propidium iodide-staining based flow cytometry in presence of SCH900776; assay type: cell-based
T1 sequence (whole entry): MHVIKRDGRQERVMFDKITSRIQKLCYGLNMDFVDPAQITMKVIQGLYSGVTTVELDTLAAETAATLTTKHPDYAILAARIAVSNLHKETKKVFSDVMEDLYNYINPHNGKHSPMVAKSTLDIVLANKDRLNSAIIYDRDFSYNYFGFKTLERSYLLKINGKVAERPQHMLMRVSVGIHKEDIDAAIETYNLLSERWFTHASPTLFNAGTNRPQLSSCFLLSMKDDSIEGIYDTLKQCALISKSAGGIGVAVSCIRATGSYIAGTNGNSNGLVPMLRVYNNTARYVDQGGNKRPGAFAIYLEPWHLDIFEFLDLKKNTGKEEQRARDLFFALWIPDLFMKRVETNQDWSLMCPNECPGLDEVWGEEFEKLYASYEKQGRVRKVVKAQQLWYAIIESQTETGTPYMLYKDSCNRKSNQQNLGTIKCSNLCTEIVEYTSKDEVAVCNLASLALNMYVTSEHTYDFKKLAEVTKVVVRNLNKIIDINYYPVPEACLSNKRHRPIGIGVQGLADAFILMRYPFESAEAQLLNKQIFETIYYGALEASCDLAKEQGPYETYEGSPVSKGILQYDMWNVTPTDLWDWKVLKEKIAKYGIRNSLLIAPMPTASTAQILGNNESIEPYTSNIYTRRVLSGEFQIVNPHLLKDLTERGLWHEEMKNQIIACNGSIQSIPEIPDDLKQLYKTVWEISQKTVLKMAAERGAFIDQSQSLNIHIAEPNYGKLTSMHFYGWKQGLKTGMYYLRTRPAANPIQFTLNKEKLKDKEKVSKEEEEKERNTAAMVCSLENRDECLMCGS
Procedure, shortened: (§1)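 U2OS cells were given titrated compound overnight, then kept with or without 0.5 uM SCH 900776 for a further 2 h in the compound's presence. Cells were fixed and permeabilized in 70% ethanol, stained with FITC anti-γH2AX antibody and counterstained with propidium iodide. Read-out was flow cytometry or imaging, given as % γH2AX-positive cells.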

[2] = biological target: T1, Ribonucleoside-diphosphate reductase large subunit (Homo sapiens); test: Inhibition of RRM1 in human U2OS cells assessed as gammaH2AX induction at 0.5 to 125 uM after 2 hrs by FITC/propidium iodide-staining based flow cytometry in absence of SCH900776; assay type: cell-based; procedure, shortened: as §1
[3] = biological target: T1, Ribonucleoside-diphosphate reductase large subunit (Homo sapiens); test: Inhibition of RRM1 in human U2OS cells assessed as gammaH2AX induction after 2 hrs by FITC/propidium iodide-staining based flow cytometry in presence of SCH900776; assay type: cell-based; procedure, shortened: as §1
[4] = Binding affinity to yeast RRM1 assessed as reduction of unbound compound level by line-broadening NMR spectroscopy; design: species or system Saccharomyces cerevisiae
Saccharomyces cerevisiae [5] = test: Binding affinity to yeast RRM1 assessed as reduction of free compound level by line-broadening NMR spectroscopy relative to control; design: scale not given: the % may be the effect or the level left
Saccharomyces cerevisiae [6] = test: Binding affinity to yeast RRM1 assessed as reduction of unbound-compound level at 200 uM by NOESY-spectroscopy
[7] = Competitive binding affinity to yeast RRM1 assessed as reduction in CDP NMR signals by STD-NMR spectroscopy; design: species or system Saccharomyces cerevisiae
[8] = biological target: T2, Ribonucleotide reductase (Homo sapiens) (UniProt P23921+Q7LG56); test: Inhibition of human RRM1/RNR2 activity using CDP as substrate assessed as reduction of dCDP production at 100 uM preincubated for 30 mins followed by substrate addition measured after 1 hr by NMR spectroscopy; assay type: protein-complex assay
Procedure, shortened: (§2)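 Human RRM1 and RNR2 were run at 27 °C in 50 mM d-Tris in D2O, pH 7.6, with 10 mM d-DTT. Compound was preincubated 30 min with active enzyme and 1 mM ATP. CDP was then added to start the reaction, which was heat-quenched after 1 h. 1H NMR measured dCDP formed and CDP consumed against control spectra. Controls were dATP, didox and gemcitabine diphosphate.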

[9] = biological target: T1, Ribonucleoside-diphosphate reductase large subunit (Homo sapiens); test: Inhibition of RRM1 in human CEM cells assessed as depletion of dATP level at 1 uM after 2 hrs by HPLC analysis; assay type: cell-based; settings: CCRF-CEM
Procedure, shortened: (§3)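 CEM cells were treated for 2 h, with untreated cells as control. Pellets were taken up in ice-cold water and deproteinized with an equal volume of 6% TCA. Supernatants were neutralized with NH4OH, then run on ion-pair HPLC (tetrabutylammonium hydroxide/KH2PO4, pH 7.0 gradient) with UV detection at 260 nm. Pool levels are peak AUC, in triplicate.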

[10] = biological target: T2, Ribonucleotide reductase (Homo sapiens); test: Inhibition of human RRM1/RNR2 activity using CDP as substrate assessed as reduction of CDP consumption at 100 uM preincubated for 30 mins followed by substrate addition measured after 1 hr by NMR spectroscopy; assay type: protein-complex assay; procedure, shortened: as §2
[11] = biological target: T1, Ribonucleoside-diphosphate reductase large subunit (Homo sapiens); test: Inhibition of RRM1 in human CEM cells assessed as depletion of dCTP level at 1 uM after 2 hrs by HPLC analysis; assay type: cell-based; settings: CCRF-CEM; procedure, shortened: as §3
[12] = biological target: T1, Ribonucleoside-diphosphate reductase large subunit (Homo sapiens); test: Inhibition of RRM1 in human CEM cells assessed as depletion of dGTP level at 1 uM after 2 hrs by HPLC analysis; assay type: cell-based; settings: CCRF-CEM; procedure, shortened: as §3

| Compound | inhibition [1] | inhibition [2] | inhibition [3] | Kd [4] | Activity (Saccharomyces cerevisiae [5]) | Activity (Saccharomyces cerevisiae [6]) | Ki [7] | inhibition [8] | inhibition [9] | inhibition [10] | inhibition [11] | inhibition [12] |
| --- | --- | --- | --- | --- | --- | --- | --- | --- | --- | --- | --- | --- |
| Nc1ccn([C@@H]2O[C@H](CO)[C@@H](O)C2(F)F)c(=O)n1 | Active | Active |  |  |  |  |  |  |  |  |  |  |
| Nc1ccn([C@@H]2O[C@H](CNCCN3CCCC3=O)[C@@H](O)C2(F)F)c(=O)n1 | Active | Active | Dose-dependent effect |  |  |  |  |  |  |  |  |  |
| Nc1ccn([C@@H]2O[C@H](CNCc3ccco3)[C@@H](O)C2(F)F)c(=O)n1 | Active | Active | Dose-dependent effect |  |  |  |  |  |  |  |  |  |
| C[C@H](NC[C@H]1O[C@@H](n2ccc(N)nc2=O)C(F)(F)[C@@H]1O)c1ccnn1C | Active | Active | Dose-dependent effect |  |  |  |  |  |  |  |  |  |
| Nc1ccn([C@@H]2O[C@H](CN3CCn4nccc4C3)[C@@H](O)C2(F)F)c(=O)n1 | Active | Active | Dose-dependent effect | 200 µM | 27% | Active | 150 µM | 32% | Active | 32% | Active | Active |
